Reference: ChEMBL document CHEMBL4364254 (J Med Chem, 2019)

Tests used:
Cannabinoid receptor 1 = Cannabinoid receptor 1 (Homo sapiens, UniProt P21554); test: Displacement of [3H]CP55940 from human CB1 receptor expressed in HEK293 cell membranes
Procedure, shortened: (§1)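 Competition binding against [3H]CP55940 in membranes from HEK cells overexpressing human CB1 or CB2. Ki values are derived from displacement, and the same membrane format is used for both receptors. Values are averages of three to six independent measurements.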

Homo sapiens = species: Homo sapiens; test: Selectivity ratio of Ki for displacement of [3H]CP55940 from human CB2 receptor expressed in HEK293 cell membranes to Ki for displacement of [3H]CP55940 from human CB1 receptor expressed in HEK293 cell membranes
Procedure, shortened: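 Competitive displacement of [3H]CP55940 from membranes of HEK cells overexpressing human CB1 or human CB2. A Ki was determined at each receptor, and selectivity was expressed as Ki(CB2)/Ki(CB1). Ki values are means of three to six independent measurements.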

Cannabinoid receptor 2 = Cannabinoid receptor 2 (Homo sapiens, UniProt P34972); test: Displacement of [3H]CP55940 from human CB2 receptor expressed in HEK293 cell membranes; procedure, shortened: as §1
[1] = Half life in Sprague-Dawley rat plasma at 1 mg/kg, po by LC-MS/MS analysis; type: ADME, organism-based
[2] = Cmax in C57BL6 mouse plasma at 0.3 mg/kg, po measured at 1 hr post dose by LC-MS/MS analysis; type: ADME, organism-based; parameters: dose 0.3 mg/kg, route oral
Procedure, shortened: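 Female C57BL6 mice, 8 weeks old, received a single oral dose of 0.3 mg/kg in 1% NMP/0.3% Tween 80 in 0.5% Na-CMC. […] Maximum observed concentrations are reported; plasma clearance and half-life come from PK analysis.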

Chain of Cannabinoid receptor 2 (P34972 whole entry): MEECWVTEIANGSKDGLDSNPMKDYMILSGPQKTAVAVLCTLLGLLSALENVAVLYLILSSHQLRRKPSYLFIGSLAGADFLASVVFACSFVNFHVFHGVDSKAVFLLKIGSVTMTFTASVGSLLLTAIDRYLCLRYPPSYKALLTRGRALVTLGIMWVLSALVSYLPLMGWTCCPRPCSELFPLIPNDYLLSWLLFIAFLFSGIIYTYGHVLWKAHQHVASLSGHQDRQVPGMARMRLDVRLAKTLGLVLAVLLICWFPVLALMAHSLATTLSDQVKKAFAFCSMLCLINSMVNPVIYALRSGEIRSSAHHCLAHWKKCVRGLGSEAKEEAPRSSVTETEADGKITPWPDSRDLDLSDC
Chain of Cannabinoid receptor 1 (P21554 whole entry): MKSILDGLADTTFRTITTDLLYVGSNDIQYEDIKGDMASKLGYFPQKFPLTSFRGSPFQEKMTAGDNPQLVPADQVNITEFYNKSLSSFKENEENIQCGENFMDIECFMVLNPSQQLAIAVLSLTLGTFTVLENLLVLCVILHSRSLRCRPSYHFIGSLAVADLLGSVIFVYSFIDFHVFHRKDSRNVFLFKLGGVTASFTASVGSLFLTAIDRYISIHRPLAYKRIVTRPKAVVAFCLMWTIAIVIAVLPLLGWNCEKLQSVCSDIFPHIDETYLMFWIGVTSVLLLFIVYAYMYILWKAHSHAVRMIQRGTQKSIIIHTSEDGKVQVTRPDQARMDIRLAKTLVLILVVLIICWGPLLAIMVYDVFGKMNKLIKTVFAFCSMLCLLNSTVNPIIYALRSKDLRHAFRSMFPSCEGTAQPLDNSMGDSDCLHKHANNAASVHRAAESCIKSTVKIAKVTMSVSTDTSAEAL

half-life [1] [h] | Cmax [2] [ng/mL] | Structure (SMILES) | Ki (Cannabinoid receptor 1) [nM] | Ratio Ki (Homo sapiens) | Ki (Cannabinoid receptor 2) [nM]
 |  | CC1(NC(=O)NCc2ccccc2F)CCN(c2ncnc3c2nc(-c2ccccc2Cl)n3-c2ccc(Cl)cc2)CC1 | 15 | 73 | 1100
 |  | O=C(NCC1CCCCC1)NC1CCN(c2ncnc3c2nc(-c2ccccc2Cl)n3-c2ccc(C(F)(F)F)nc2)CC1 | 730 |  | 
 |  | CC1(NC(=O)NC2CCC(F)(F)CC2)CCN(c2ncnc3c2nc(-c2ccccc2Cl)n3-c2ccc(Cl)cc2)CC1 | 17 |  | > 10000
 |  | O=C(NCc1ccccc1F)NC1CCN(c2ncnc3c2nc(-c2ccccc2Cl)n3-c2ccc(Cl)cc2)CC1 |  |  | 220
 |  | O=C(NCC1CCCCC1)NC1CCN(c2ncnc3c2nc(-c2ccccc2Cl)n3-c2ccc(Cl)cc2)CC1 | 0.9 |  | 7600
 |  | CC1(NS(=O)(=O)NC2CCCCC2)CCN(c2ncnc3c2nc(-c2ccccc2Cl)n3-c2ccc(Cl)cc2)CC1 | 9 | 82 | 740
12 | 1230 | O=C(Nc1ccc(F)cc1F)NC1CCN(c2ncnc3c2nc(-c2ccccc2Cl)n3-c2ccc(Cl)cc2)CC1 |  |  | 
 |  | O=C(NC1CCCC1)NC1CCN(c2ncnc3c2nc(-c2ccccc2Cl)n3-c2ccc(Cl)cc2)CC1 |  |  | > 10000
 |  | CCCN(C)C(=O)NC1CCN(c2ncnc3c2nc(-c2ccccc2Cl)n3-c2ccc(Cl)cc2)CC1 |  |  | 630
 |  | CC1(NC(=O)Nc2ccccc2F)CCN(c2ncnc3c2nc(-c2ccccc2Cl)n3-c2ccc(Cl)cc2)CC1 | 4 |  | > 10000
 |  | O=C(NCC1CCC(F)(F)CC1)NC1CCN(c2ncnc3c2nc(-c2ccccc2Cl)n3-c2ccc(Cl)cc2)CC1 | 26 |  | > 10000
 |  | O=C(NC1CCN(c2ncnc3c2nc(-c2ccccc2Cl)n3-c2ccc(Cl)cc2)CC1)N1CCCCC1 | 1.2 | 330 | 400
 |  | CCCN(CC(F)(F)F)C(=O)NC1CCN(c2ncnc3c2nc(-c2ccccc2Cl)n3-c2ccc(Cl)cc2)CC1 | 1.1 | 2500 | 2800
 |  | O=C(NCC1CCCC1)NC1CCN(c2ncnc3c2nc(-c2ccccc2Cl)n3-c2ccc(Cl)cc2)CC1 |  |  | 3200
 |  | CC1(NC(=O)Nc2ccc(OC(F)F)nc2)CCN(c2ncnc3c2nc(-c2ccccc2Cl)n3-c2ccc(Cl)cc2)CC1 | 81 |  | > 10000
 |  | CC1(NC(=O)Nc2ccc(F)cc2F)CCN(c2ncnc3c2nc(-c2ccccc2Cl)n3-c2ccc(Cl)cc2)CC1 | 6 |  | > 10000
 |  | COCCN(C)C(=O)NC1CCN(c2ncnc3c2nc(-c2ccccc2Cl)n3-c2ccc(Cl)cc2)CC1 |  |  | 2300
 |  | O=C(NC1CCN(c2ncnc3c2nc(-c2ccccc2Cl)n3-c2ccc(Cl)cc2)CC1)NC1(C(F)(F)F)CCCC1 | 6.3 |  | > 10000
 |  | O=C(NC1CCCCC1)NC1CCN(c2ncnc3c2nc(-c2ccccc2Cl)n3-c2ccc(Cl)cc2)CC1 | 1.4 |  | 4600
 |  | CC(C)CN(C)C(=O)NC1CCN(c2ncnc3c2nc(-c2ccccc2Cl)n3-c2ccc(Cl)cc2)CC1 |  |  | 600
 |  | CC1(NC(=O)NC2CCCCC2)CCN(c2ncnc3c2nc(-c2ccccc2Cl)n3-c2ccc(Cl)cc2)CC1 | 13 |  | > 10000
 |  | CC1(NC(=O)NC2CCN(c3ncnc4c3nc(-c3ccccc3Cl)n4-c3ccc(Cl)cc3)CC2)CCC(F)(F)CC1 | 5 |  | 7500
